Data published in ChEMBL document CHEMBL1629583, “Establishment of in vitro susceptibility testing methodologies and comparative activities of piperacillin in combination with the penem {beta}-lactamase inhibitor BLI-489” (2009).

What was measured:
Assay type in all cases: functional
Providencia stuartii = assay: Antimicrobial activity against Providencia stuartii clinical isolate after 18 to 22 hrs by broth microdilution method
Streptococcus agalactiae = assay: Antimicrobial activity against Streptococcus agalactiae clinical isolate after 18 to 22 hrs by broth microdilution method
Enterobacter cloacae = assay: Antimicrobial activity against Enterobacter cloacae clinical isolate after 18 to 22 hrs by broth microdilution method
Haemophilus influenzae [1] = assay: Antimicrobial activity against beta-lactamase-producing Haemophilus influenzae clinical isolate after 18 to 22 hrs by broth microdilution method
[2] = tested on: Stenotrophomonas maltophilia; assay: Antimicrobial activity against Stenotrophomonas maltophilia clinical isolate after 18 to 22 hrs by broth microdilution method
Klebsiella pneumoniae [3] = assay: Antimicrobial activity against class A extended spectrum beta-lactamase- and class D OXA- producing Klebsiella pneumoniae clinical isolate after 18 to 22 hrs by broth microdilution method
Escherichia coli [4] = assay: Antimicrobial activity against class A extended spectrum beta-lactamase- and class D OXA- producing Escherichia coli clinical isolate after 18 to 22 hrs by broth microdilution method
Citrobacter koseri = assay: Antimicrobial activity against Citrobacter koseri clinical isolate after 18 to 22 hrs by broth microdilution method
Escherichia coli [5] = assay: Antimicrobial activity against class A extended spectrum beta-lactamase- producing Escherichia coli clinical isolate after 18 to 22 hrs by broth microdilution method
Acinetobacter johnsonii = assay: Antimicrobial activity against Acinetobacter johnsonii clinical isolate after 18 to 22 hrs by broth microdilution method
Acinetobacter lwoffii = assay: Antimicrobial activity against Acinetobacter lwoffii clinical isolate after 18 to 22 hrs by broth microdilution method
Klebsiella pneumoniae [6] = assay: Antimicrobial activity against class A extended spectrum beta-lactamase- producing Klebsiella pneumoniae clinical isolate after 18 to 22 hrs by broth microdilution method
Streptococcus pneumoniae [7] = assay: Antimicrobial activity against penicillin-intermediate Streptococcus pneumoniae clinical isolate after 18 to 22 hrs by broth microdilution method
Burkholderia cepacia = assay: Antimicrobial activity against Burkholderia cepacia clinical isolate after 18 to 22 hrs by broth microdilution method
Streptococcus pneumoniae [8] = assay: Antimicrobial activity against penicillin-susceptible Streptococcus pneumoniae clinical isolate after 18 to 22 hrs by broth microdilution method in presence of beta-lactamase inhibitor Tazobactam
Procedure, shortened: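 Broth microdilution per CLSI in Mueller-Hinton II broth supplemented with 5% lysed horse blood, using serial dilutions of piperacillin-tazobactam. Inoculum was 10^5 CFU/ml. Incubation was 18 to 22 h at 35°C in ambient air. MIC was the lowest concentration with no growth visible to the unaided eye.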

[9] = tested on: Acinetobacter calcoaceticus; assay: Antimicrobial activity against Acinetobacter calcoaceticus clinical isolate after 18 to 22 hrs by broth microdilution method in presence of beta-lactamase inhibitor BLI-489
Procedure, shortened: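 CLSI broth microdilution in Mueller-Hinton II broth. Piperacillin serial dilutions were combined with BLI-489 held constant at 4 μg/ml. Inoculum was 10^5 CFU/ml. Plates were incubated 18 to 22 h at 35°C in ambient air. MIC was the lowest concentration completely inhibiting growth seen by the unaided eye. Piperacillin-tazobactam interpretive criteria were applied.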

Klebsiella pneumoniae [10] = assay: Antimicrobial activity against class A extended spectrum beta-lactamase- and class D OXA- producing Klebsiella pneumoniae clinical isolate after 18 to 22 hrs by broth microdilution method in presence of beta-lactamase inhibitor Tazobactam
Procedure, shortened: (§1)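 Piperacillin-tazobactam was tested by CLSI broth microdilution in Mueller-Hinton II broth against clinical isolates. Inoculum was 10^5 CFU/ml, with 18 to 22 h incubation at 35°C in ambient air. MIC was read as the lowest concentration completely inhibiting visible growth.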

Citrobacter freundii = assay: Antimicrobial activity against Citrobacter freundii clinical isolate after 18 to 22 hrs by broth microdilution method in presence of beta-lactamase inhibitor Tazobactam
Procedure, shortened: (§2)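 Piperacillin-tazobactam was tested on recent clinical isolates by CLSI broth microdilution in Mueller-Hinton II broth, with tazobactam at constant 4 μg/ml. Wells held 10^5 CFU/ml and were incubated 18 to 22 h at 35°C in ambient air. MIC was the lowest concentration with no growth visible to the unaided eye.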

[11] = tested on: Staphylococcus epidermidis; assay: Antimicrobial activity against methicillin-susceptible Staphylococcus epidermidis clinical isolate after 18 to 22 hrs by broth microdilution method in presence of beta-lactamase inhibitor Tazobactam
Procedure, shortened: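 CLSI broth microdilution of piperacillin-tazobactam in Mueller-Hinton II broth with serial dilutions. Inoculum was 10^5 CFU/ml. Incubation was 18 to 22 h at 35°C in ambient air. MIC was read as the lowest concentration giving complete inhibition of growth visible to the unaided eye.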

Staphylococcus aureus = assay: Antimicrobial activity against methicillin-resistant Staphylococcus aureus clinical isolate after 18 to 22 hrs by broth microdilution method in presence of beta-lactamase inhibitor Tazobactam
Procedure, shortened: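 CLSI broth microdilution in Mueller-Hinton II broth. Antibiotic in serial dilution with the β-lactamase inhibitor held at a constant 4 μg/ml. Inoculum 10^5 CFU/ml. Incubated 18 to 22 h at 35°C in ambient air.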

Pseudomonas aeruginosa = assay: Antimicrobial activity against Pseudomonas aeruginosa clinical isolate after 18 to 22 hrs by broth microdilution method in presence of beta-lactamase inhibitor BLI-489
Procedure, shortened: (§3)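 CLSI broth microdilution in Mueller-Hinton II broth. Serial dilutions of piperacillin were tested with BLI-489 held at a constant 4 μg/ml. Inoculum was 10^5 CFU/ml. Plates were incubated 18 to 22 h at 35°C in ambient air. MIC was the lowest concentration giving complete growth inhibition by unaided eye.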

Proteus mirabilis = assay: Antimicrobial activity against Proteus mirabilis clinical isolate after 18 to 22 hrs by broth microdilution method in presence of beta-lactamase inhibitor BLI-489; procedure, shortened: as §3
Enterococcus faecium = assay: Antimicrobial activity against Enterococcus faecium clinical isolate after 18 to 22 hrs by broth microdilution method in presence of beta-lactamase inhibitor Tazobactam; procedure, shortened: as §1
Haemophilus influenzae [12] = assay: Antimicrobial activity against beta-lactamase-negative Haemophilus influenzae clinical isolate after 18 to 22 hrs by broth microdilution method in presence of beta-lactamase inhibitor Tazobactam
Procedure, shortened: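 […] was used for CLSI broth microdilution with piperacillin-tazobactam. Inoculum was 10^5 CFU/ml, incubated 18 to 22 h at 35°C in ambient air. MIC was the lowest concentration with no growth visible to the unaided eye.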

Serratia marcescens = assay: Antimicrobial activity against AmpC beta-lactamase-producing Serratia marcescens clinical isolate after 18 to 22 hrs by broth microdilution method in presence of beta-lactamase inhibitor Tazobactam; procedure, shortened: as §2

C[C@H]1COc2c(N3CCN(C)CC3)c(F)cc3c(=O)c(C(=O)O)cn1c23.C[C@H]1COc2c(N3CCN(C)CC3)c(F)cc3c(=O)c(C(=O)O)cn1c23.O [LEVOFLOXACIN]
16 µg/mL: MIC90 (Providencia stuartii) | MIC50 (Escherichia coli [4])
≤ 0.015 µg/mL: MIC (Haemophilus influenzae [1]) | MIC50 (Haemophilus influenzae [1]) | MIC90 (Haemophilus influenzae [1])
> 16 µg/mL: MIC90 (Enterobacter cloacae) | MIC90 (Klebsiella pneumoniae [3]) | MIC90 (Escherichia coli [4]) | MIC90 (Escherichia coli [5])
2 µg/mL: MIC90 (Acinetobacter johnsonii) | MIC90 (Acinetobacter lwoffii) | MIC50 (Burkholderia cepacia)
0.06 µg/mL: MIC50 (Enterobacter cloacae) | MIC90 (Citrobacter koseri)
4 µg/mL: MIC90 [2] | MIC90 (Burkholderia cepacia)
0.03 µg/mL: MIC50 (Citrobacter koseri)
0.12 µg/mL: MIC50 (Acinetobacter johnsonii) | MIC50 (Acinetobacter lwoffii)
1 µg/mL: MIC50 (Providencia stuartii) | MIC50 (Streptococcus agalactiae) | MIC90 (Streptococcus agalactiae) | MIC50 [2] | MIC50 (Klebsiella pneumoniae [3]) | MIC90 (Streptococcus pneumoniae [7])
0.5 µg/mL: MIC50 (Klebsiella pneumoniae [6]) | MIC50 (Streptococcus pneumoniae [7])
8 µg/mL: MIC50 (Escherichia coli [5]) | MIC90 (Klebsiella pneumoniae [6])

CCN1CCN(C(=O)N[C@@H](C(=O)N[C@@H]2C(=O)N3[C@@H]2SC(C)(C)[C@@H]3C(=O)O)c2ccccc2)C(=O)C1=O [PIPERACILLIN]
64 µg/mL: MIC50 (Citrobacter freundii) | MIC50 (Staphylococcus aureus) | MIC90 (Pseudomonas aeruginosa)
0.25 µg/mL: MIC90 (Streptococcus agalactiae) | MIC50 [11] | MIC50 (Proteus mirabilis) | MIC50 (Streptococcus pneumoniae [7])
1 µg/mL: MIC90 (Streptococcus pneumoniae [7])
2 µg/mL: MIC50 (Providencia stuartii)
32 µg/mL: MIC90 (Haemophilus influenzae [1]) | MIC50 (Citrobacter koseri) | MIC50 (Enterococcus faecium) | MIC50 (Burkholderia cepacia)
0.015 µg/mL: MIC90 (Streptococcus pneumoniae [8])
128 µg/mL: MIC90 (Citrobacter freundii) | MIC90 (Acinetobacter johnsonii) | MIC90 (Acinetobacter lwoffii) | MIC90 (Burkholderia cepacia)
> 128 µg/mL: MIC90 (Enterobacter cloacae) | MIC50 [9] | MIC90 [9] | MIC90 (Klebsiella pneumoniae [10]) | MIC [2] | MIC50 [2] | MIC90 [2] | MIC50 (Klebsiella pneumoniae [3]) | MIC90 (Klebsiella pneumoniae [3]) | MIC (Escherichia coli [4]) | MIC50 (Escherichia coli [4]) | MIC90 (Escherichia coli [4]) | MIC90 (Citrobacter koseri) | MIC (Escherichia coli [5]) | MIC50 (Escherichia coli [5]) | MIC90 (Escherichia coli [5]) | MIC (Klebsiella pneumoniae [6]) | MIC50 (Klebsiella pneumoniae [6]) | MIC90 (Klebsiella pneumoniae [6]) | MIC90 (Enterococcus faecium)
0.008 µg/mL: MIC50 (Streptococcus pneumoniae [8]) | MIC50 (Haemophilus influenzae [12])
8 µg/mL: MIC50 (Haemophilus influenzae [1]) | MIC50 (Pseudomonas aeruginosa) | MIC50 (Serratia marcescens)
16 µg/mL: MIC50 (Klebsiella pneumoniae [10]) | MIC90 (Serratia marcescens)
0.5 µg/mL: MIC90 [11] | MIC90 (Proteus mirabilis)
0.03 µg/mL: MIC90 (Haemophilus influenzae [12])
0.12 µg/mL: MIC50 (Streptococcus agalactiae)
4 µg/mL: MIC50 (Enterobacter cloacae) | MIC50 (Acinetobacter johnsonii) | MIC50 (Acinetobacter lwoffii)
